Results reported in ChEMBL document CHEMBL3351896, “Small Molecule that Reverses Dexamethasone Resistance in T-cell Acute Lymphoblastic Leukemia (T-ALL)” (ACS Med Chem Lett, 2014).
Active and inactive are the calls of the source. The rule behind the calls is not given here.

Tests used:
CUTLL1 [1] = assay: Induction of PARP1 cleavage in human CUTLL1 cells at 25 uM after 24 hrs by western blotting method; format: functional, cell-based
Summary of the method: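 CUTLL1 cells exposed 24 h to compound (25 μM) alone, with 1 μM dexamethasone, or with dexamethasone plus 1 μM RU486. Apoptosis read as cleaved PARP by Western blot, quantified as fold change.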

CUTLL1 [2] = assay: Growth inhibition of human CUTLL1 cells at 50 uM in presence of taxol after 48 hrs by alamar blue assay; format: functional, cell-based
[3] = molecular target: Gamma-secretase (Homo sapiens) (UniProt Q96BI3+Q9NZ42+Q8WW43+P49768+Q92542+P49810); assay: Inhibition of gamma secretase in human CUTLL1 cells assessed as effect on NOTCH cleavage level at 25 uM after 24 hrs by Western blotting; format: cell-based
Summary of the method: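 Western blot of intracellular NOTCH (ICN) in CUTLL1 cells after 24 h exposure to compound alone or with 1 μM dexamethasone. The γ-secretase inhibitor Compound E (100 nM) plus dexamethasone was the reference treatment.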

CUTLL1 [4] = assay: Potentiation of dexamethasone-induced cytotoxicity against human CUTLL1 cells with low GR expression levels at 50 uM after 48 hrs by alamar blue assay; format: functional, cell-based
Summary of the method: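 Human CUTLL1 T-ALL cells engineered to express high (overexpressed) or low (knockdown) glucocorticoid receptor levels. Exposed to compound alone or with 1 μM dexamethasone. Alamar blue growth inhibition read after 48 h.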

CUTLL1 [5] = assay: Increase in GR expression in human CUTLL1 cells at 25 to 50 uM in presence of 1 uM dexamethasone after 24 hrs by RT-qPCR method; format: functional, cell-based
Summary of the method: (§1)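 CUTLL1 cells exposed to compound (25 or 50 μM) alone, with 1 μM dexamethasone, or with dexamethasone plus 1 μM RU486, for 6 or 24 h. GR measured as protein by Western blot and as transcript by RT-qPCR.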

CUTLL1 [6] = assay: Increase in GR expression in human CUTLL1 cells at < 25 uM after 24 hrs by RT-qPCR method; format: functional, cell-based
CUTLL1 [7] = assay: Increase in GR expression in human CUTLL1 cells at 25 to 50 uM in presence of 1 uM dexamethasone and 1 uM […] and glucocorticoid receptor antagonist RU486 after 24 hrs by RT-qPCR method; format: functional, cell-based; summary of the method: as §1
CUTLL1 [8] = assay: Effect on FKBP5 gene expression in human CUTLL1 cells in presence of 1 uM dexamethasone at 30 uM after 24 hrs by microarray method; format: functional, cell-based
Summary of the method: (§2)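 CUTLL1 T-ALL cells exposed 24 h to vehicle (DMSO), dexamethasone alone (1 μM), test agent alone (30 μM), or dexamethasone (1 μM) plus test agent (30 μM), in triplicate. Expression profiled by microarray. Leading-edge genes from GSEA were compared between the dexamethasone-plus-agent and dexamethasone-alone groups, using glucocorticoid-regulated gene sets from ALL patients on glucocorticoid therapy.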

CUTLL1 [9] = assay: Effect on ZFP36L2 gene expression in human CUTLL1 cells in presence of 1 uM dexamethasone at 30 uM after 24 hrs by microarray method; format: functional, cell-based
Summary of the method: (§3)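 Human CUTLL1 T-ALL cells exposed for 24 h to vehicle (DMSO), dexamethasone alone (1 μM), test compound alone (30 μM), or dexamethasone 1 μM plus compound 30 μM, each in triplicate. Expression profiled by microarray. Glucocorticoid-regulated gene sets from ALL patients on glucocorticoid therapy scored by GSEA. Leading-edge genes compared between the combination and dexamethasone alone.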

CUTLL1 [10] = assay: Effect on APITD1 gene expression in human CUTLL1 cells in presence of 1 uM dexamethasone at 30 uM after 24 hrs by microarray method; format: functional, cell-based; summary of the method: as §2
CUTLL1 [11] = assay: Effect on SPC25 gene expression in human CUTLL1 cells in presence of 1 uM dexamethasone at 30 uM after 24 hrs by microarray method; format: functional, cell-based; summary of the method: as §3
CUTLL1 [12] = assay: Effect on TSR1 gene expression in human CUTLL1 cells in presence of 1 uM dexamethasone at 30 uM after 24 hrs by microarray method; format: functional, cell-based; summary of the method: as §3
CUTLL1 [13] = assay: Effect on POLE3 gene expression in human CUTLL1 cells in presence of 1 uM dexamethasone at 30 uM after 24 hrs by microarray method; format: functional, cell-based; summary of the method: as §3
CUTLL1 [14] = assay: Effect on CHEK1 gene expression in human CUTLL1 cells in presence of 1 uM dexamethasone at 30 uM after 24 hrs by microarray method; format: functional, cell-based; summary of the method: as §2
CUTLL1 [15] = assay: Effect on TIPIN gene expression in human CUTLL1 cells in presence of 1 uM dexamethasone at 30 uM after 24 hrs by microarray method; format: functional, cell-based; summary of the method: as §3
CUTLL1 [16] = assay: Effect on ZWINT gene expression in human CUTLL1 cells in presence of 1 uM dexamethasone at 30 uM after 24 hrs by microarray method; format: functional, cell-based; summary of the method: as §3
CUTLL1 [17] = assay: Effect on CDC25A gene expression in human CUTLL1 cells in presence of 1 uM dexamethasone at 30 uM after 24 hrs by microarray method; format: functional, cell-based; summary of the method: as §2
CUTLL1 [18] = assay: Effect on FEN1 gene expression in human CUTLL1 cells in presence of 1 uM dexamethasone at 30 uM after 24 hrs by microarray method; format: functional, cell-based; summary of the method: as §2
CUTLL1 [19] = assay: Effect on PAICS gene expression in human CUTLL1 cells in presence of 1 uM dexamethasone at 30 uM after 24 hrs by microarray method; format: functional, cell-based; summary of the method: as §2
CUTLL1 [20] = assay: Effect on RANBP1 gene expression in human CUTLL1 cells in presence of 1 uM dexamethasone at 30 uM after 24 hrs by microarray method; format: functional, cell-based; summary of the method: as §3
CUTLL1 [21] = assay: Effect on USP1 gene expression in human CUTLL1 cells in presence of 1 uM dexamethasone at 30 uM after 24 hrs by microarray method; format: functional, cell-based; summary of the method: as §3
CUTLL1 [22] = assay: Effect on SOCS1 gene expression in human CUTLL1 cells in absence of 1 uM dexamethasone at 30 uM after 24 hrs by microarray method; format: functional, cell-based; summary of the method: as §3
CUTLL1 [23] = assay: Effect on TIFA gene expression in human CUTLL1 cells in absence of 1 uM dexamethasone at 30 uM after 24 hrs by microarray method; format: functional, cell-based; summary of the method: as §3
CUTLL1 [24] = assay: Effect on CDT1 gene expression in human CUTLL1 cells in absence of 1 uM dexamethasone at 30 uM after 24 hrs by microarray method; format: functional, cell-based; summary of the method: as §2
CUTLL1 [25] = assay: Effect on DSCC1 gene expression in human CUTLL1 cells in absence of 1 uM dexamethasone at 30 uM after 24 hrs by microarray method; format: functional, cell-based; summary of the method: as §2
CUTLL1 [26] = assay: Effect on RUVBL1 gene expression in human CUTLL1 cells in absence of 1 uM dexamethasone at 30 uM after 24 hrs by microarray method; format: functional, cell-based; summary of the method: as §3
CUTLL1 [27] = assay: Effect on FEN1 gene expression in human CUTLL1 cells in absence of 1 uM dexamethasone at 30 uM after 24 hrs by microarray method; format: functional, cell-based; summary of the method: as §2
CUTLL1 [28] = assay: Effect on PAICS gene expression in human CUTLL1 cells in absence of 1 uM dexamethasone at 30 uM after 24 hrs by microarray method; format: functional, cell-based; summary of the method: as §2
CUTLL1 [29] = assay: Effect on NXT1 gene expression in human CUTLL1 cells in absence of 1 uM dexamethasone at 30 uM after 24 hrs by microarray method; format: functional, cell-based; summary of the method: as §2
CUTLL1 [30] = assay: Effect on RANBP1 gene expression in human CUTLL1 cells in absence of 1 uM dexamethasone at 30 uM after 24 hrs by microarray method; format: functional, cell-based; summary of the method: as §3
CUTLL1 [31] = assay: Effect on E2F7 gene expression in human CUTLL1 cells in absence of 1 uM dexamethasone at 30 uM after 24 hrs by microarray method; format: functional, cell-based; summary of the method: as §2

SMILES: Nc1ncc(-c2ccncc2)c(C2CC2)n1
- Activity (CUTLL1 [1]): inactive
- growth inhibition (GI) (CUTLL1 [2]): inactive
- inhibition [3]: inactive
- Activity (CUTLL1 [4]): Active
- Activity (CUTLL1 [5]): Active
- Activity (CUTLL1 [6]): inactive
- Activity (CUTLL1 [7]): inactive
- Activity (CUTLL1 [8]): Active
- Activity (CUTLL1 [9]): Active
- Activity (CUTLL1 [10]): Active
- Activity (CUTLL1 [11]): Active
- Activity (CUTLL1 [12]): Active
- Activity (CUTLL1 [13]): Active
- Activity (CUTLL1 [14]): Active
- Activity (CUTLL1 [15]): Active
- Activity (CUTLL1 [16]): Active
- Activity (CUTLL1 [17]): Active
- Activity (CUTLL1 [18]): Active
- Activity (CUTLL1 [19]): Active
- Activity (CUTLL1 [20]): Active
- Activity (CUTLL1 [21]): Active
- Activity (CUTLL1 [22]): inactive
- Activity (CUTLL1 [23]): inactive
- Activity (CUTLL1 [24]): inactive
- Activity (CUTLL1 [25]): inactive
- Activity (CUTLL1 [26]): inactive
- Activity (CUTLL1 [27]): inactive
- Activity (CUTLL1 [28]): inactive
- Activity (CUTLL1 [29]): inactive
- Activity (CUTLL1 [30]): inactive
- Activity (CUTLL1 [31]): inactive
